Measured values taken from ChEMBL document CHEMBL3612047, “Synthesis, antiproliferative activity and possible mechanism of action of novel 2-acetamidobenzamides bearing the 2-phenoxy functionality” (Bioorg Med Chem, 2015).
The source made the active and inactive calls. The rule behind the calls is not given here.

What was measured:
PC-3 = assay: Growth inhibition of human PC3 cells by NCI standard protocol based method; type: functional
Procedure, shortened: (§1)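 NCI full 60-cell-line panel, 5-dose assay to the NCI standard protocol. GI₅₀ is the molar concentration inhibiting 50% net cell growth. Mean graph midpoint is averaged over all lines; where the effect is not reached, the highest tested concentration is used.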

K562 [1] = assay: Induction of mitotic arrest in human K562 cells; type: functional, cell-based
OVCAR-8 = assay: Growth inhibition of human OVCAR8 cells by NCI standard protocol based method; type: functional; procedure, shortened: as §1
NCI-H522 = assay: Growth inhibition of human NCI-H522 cells by NCI standard protocol based method; type: functional; procedure, shortened: as §1
HCT-116 = assay: Growth inhibition of human HCT116 cells by NCI standard protocol based method; type: functional; procedure, shortened: as §1
NCI-H460 = assay: Growth inhibition of human NCI-H460 cells by NCI standard protocol based method; type: functional; procedure, shortened: as §1
[2] = Growth inhibition of human NCI60 cells by NCI standard protocol based method; type: functional; details: for TGI: read-out: pTGI (converted); procedure, shortened: as §1
[3] = Growth inhibition of human MOLT4 cells by NCI standard protocol based method; type: functional; details: MOLT-4; procedure, shortened: as §1
[4] = Growth inhibition of human RXF393 cells by NCI standard protocol based method; type: functional; details: RXF 393; procedure, shortened: as §1
U-251 = assay: Growth inhibition of human U251 cells by NCI standard protocol based method; type: functional
Procedure, shortened: (§2)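 NCI 60-cell-line screen, standard NCI protocol. Single high dose of 10⁻⁵ M first, then a 5-dose assay across the full panel. Reported as GI₅₀, TGI and LC₅₀, the molar concentrations giving 50% net growth inhibition, total growth inhibition and 50% net cell death. Where an effect was not reached, the highest tested concentration was used.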

NCI-H23 = assay: Growth inhibition of human NCI-H23 cells by NCI standard protocol based method; type: functional; procedure, shortened: as §1
K562 [5] = assay: Growth inhibition of human K562 cells incubated for 24 hrs by trypan blue dye exclusion assay; type: functional, cell-based; details: K562, 24 h
Procedure, shortened: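 K562 cells, about 2 × 10⁵ cells/mL, precultured 24 h, then exposed 24 h to a range of compound concentrations. Viable cells counted by hemocytometer with trypan blue exclusion to derive IC₅₀.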

SK-OV-3 = assay: Growth inhibition of human SKOV3 cells by NCI standard protocol based method; type: functional; procedure, shortened: as §2
OVCAR-5 = assay: Growth inhibition of human OVCAR5 cells by NCI standard protocol based method; type: functional; procedure, shortened: as §1
T47D = assay: Growth inhibition of human T47D cells by NCI standard protocol based method; type: functional; procedure, shortened: as §2
HL-60(TB) = assay: Growth inhibition of human HL-60(TB) cells by NCI standard protocol based method; type: functional
Procedure, shortened: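 Tested in the NCI 60-cell-line screen under its standard protocol. A single-dose prescreen was run at 10⁻⁵ M, then a five-dose assay. GI50 is the molar concentration that inhibits net cell growth by 50%.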

[6] = Cytotoxicity against human HuDe cells incubated for 72 hrs by MTT assay; type: cell-based
Procedure, shortened: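 HuDe primary culture from human epidermis, seeded at 2 × 10⁴ cells/mL. Test drugs at different concentrations, or 0.1% DMSO, added 24 h after seeding, with 72 h exposure. MTT (5 mg/mL in PBS) then applied for 3 h at 37 °C. Formazan solubilized with isopropanol/triton X-100/HCl and read at 570 nm with 690 nm blank.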

SNB-19 = assay: Growth inhibition of human SNB19 cells by NCI standard protocol based method; type: functional; procedure, shortened: as §2
[7] = Growth inhibition of human COLO205 cells by NCI standard protocol based method; type: functional; details: COLO 205; procedure, shortened: as §1
K562 [8] = assay: Induction of apoptosis in human K562 cells assessed as necrotic cells level at 10 uM incubated for 24 hrs by Annexin-V and propidium iodide staining staining based flow cytometry (reference value: 0.3%); type: functional
K562 [9] = assay: Induction of cell cycle arrest in human K562 cells assessed as accumulation at sub G0/G1 phase at 10 uM incubated for 48 hrs by propidium iodide staining based flow cytometry (reference value: 0.8%); type: functional
K562 [10] = assay: Induction of apoptosis in human K562 cells assessed as nuclear fragmentation at 10 uM incubated for 48 hrs by Hoechst 33342 staining based fluorescence microscopy; type: functional, cell-based
Procedure, shortened: (§3)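 K562 cells (8 × 10³/well) on poly-D-lysine-coated wells, allowed to adhere overnight. Stained with Hoechst 33342 for 30 min, washed with PBS, resuspended in medium, then treated at 10 μM for 48 h.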

K562 [11] = assay: Induction of apoptosis in human K562 cells assessed as chromatin condensation at 10 uM incubated for 48 hrs by Hoechst 33342 staining based fluorescence microscopy; type: functional, cell-based; procedure, shortened: as §3
K562 [12] = assay: Induction of morphological changes in human K562 cells assessed as cell detachment at 10 and 25 uM incubated for 48 hrs by light microscopy; type: functional, cell-based
Procedure, shortened: (§4)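 K562 cells (8 × 10³/well) plated on poly-D-lysine-coated wells and treated at 10 or 25 μM for 48 h. Examined by light microscopy at 200× for shape, detachment, cell number and cell size.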

K562 [13] = assay: Induction of cell cycle arrest in human K562 cells assessed as accumulation at G0/G1 phase at 10 uM incubated for 24 hrs by propidium iodide staining based flow cytometry (reference value: 54.9%); type: functional
K562 [14] = assay: Induction of apoptosis in human K562 cells assessed as early apoptotic cells level at 10 uM incubated for 24 hrs by Annexin-V and propidium iodide staining staining based flow cytometry (reference value: 1.6%); type: functional
K562 [15] = assay: Induction of cell cycle arrest in human K562 cells assessed as accumulation at G2/M phase at 10 uM incubated for 24 hrs by propidium iodide staining based flow cytometry (reference value: 31.6%); type: functional
K562 [16] = assay: Induction of apoptosis in human K562 cells assessed as late apoptotic cells level at 10 uM incubated for 24 hrs by Annexin-V and propidium iodide staining staining based flow cytometry (reference value: 0.2%); type: functional
K562 [17] = assay: Induction of cell cycle arrest in human K562 cells assessed as accumulation at G2/M phase at 10 uM incubated for 48 hrs by propidium iodide staining based flow cytometry (reference value: 27.4%); type: functional
K562 [18] = assay: Induction of apoptosis in human K562 cells assessed as viable cells level at 10 uM incubated for 24 hrs by Annexin-V and propidium iodide staining staining based flow cytometry (reference value: 98%); type: functional
K562 [19] = assay: Induction of morphological changes in human K562 cells at 10 and 25 uM incubated for 48 hrs by light microscopy; type: functional, cell-based; procedure, shortened: as §4
K562 [20] = assay: Reduction in cell number of human K562 cells at 10 and 25 uM incubated for 48 hrs by light microscopy; type: functional, cell-based; procedure, shortened: as §4
K562 [21] = assay: Induction of apoptosis in human K562 cells assessed as reduction in pro-caspase-3 levels at 10 uM incubated for 48 hrs by Western blot method relative to basal level; type: functional; details: K562, 48 h
Procedure, shortened: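 K562 cells were seeded at 1.5 × 10⁵/well and treated 48 h. Lysate protein was measured by Lowry assay and run on SDS-PAGE. Blots on nitrocellulose were probed with alkaline phosphatase-conjugated antibodies to pro-caspases 3 and 6. Loading was checked by Ponceau red and β-actin immunoblot, with level expressed against basal. Three independent experiments.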

K562 [22] = assay: Induction of cell cycle arrest in human K562 cells assessed as accumulation at sub G0/G1 phase at 10 uM incubated for 24 hrs by propidium iodide staining based flow cytometry (reference value: 0.8%); type: functional

| SMILES | GI50 (PC-3) | Activity (K562 [1]) | GI50 (OVCAR-8) | GI50 (NCI-H522) | GI50 (HCT-116) | GI50 (NCI-H460) | GI50 [2] | LC50 [2] | TGI [2] | GI50 [3] | GI50 [4] | GI50 (U-251) | GI50 (NCI-H23) | IC50 (K562 [5]) | GI50 (SK-OV-3) | GI50 (OVCAR-5) | GI50 (HL-60(TB)) | IC50 [6] | GI50 (SNB-19) | GI50 [7] | also measured |
| --- | --- | --- | --- | --- | --- | --- | --- | --- | --- | --- | --- | --- | --- | --- | --- | --- | --- | --- | --- | --- | --- |
| NC(=O)c1cc(Cl)ccc1NC(=O)COc1ccccc1 | 3220 nM | Active | 7060 nM | 3780 nM | 2720 nM | 3000 nM | 4900 nM | 100000 nM | 72400 nM | 8140 nM | 3930 nM | 2340 nM | 5900 nM | 1300 nM | 8150 nM | 3860 nM | 3290 nM | 808000 nM | 11700 nM | 2510 nM | GI50 (T47D): 6870 nM |
| COc1cc(NC(=O)COc2ccccc2)c(C(N)=O)cc1OC | 2230 nM | Active | 3010 nM | 410 nM | 620 nM | 529 nM | 1950 nM | 93300 nM | 49000 nM | 2910 nM | 1690 nM | 777 nM | 1320 nM | 580 nM | 3580 nM | 15000 nM | 293 nM | 163000 nM | 3310 nM | 453 nM | Activity (K562 [8]): 2.3%; Activity (K562 [9]): 20.6%; Activity (K562 [10]): Active; Activity (K562 [11]): Active; Activity (K562 [12]): Active; Activity (K562 [13]): 80%; Activity (K562 [14]): 22.7%; Activity (K562 [15]): 2.8%; Activity (K562 [16]): 11.6%; Activity (K562 [17]): 31.2%; Activity (K562 [18]): 63.3%; Activity (K562 [19]): Active; GI50 (T47D): 3460 nM; Activity (K562 [20]): Active; inhibition at 10 µM (K562 [21]): 50%; Activity (K562 [22]): 13.2% |
| COc1ccc(NC(=O)COc2ccccc2)c(C(N)=O)c1 | 464 nM | Active | 3130 nM | 1190 nM | 518 nM | 484 nM | 891 nM | 97700 nM | 49000 nM | 2000 nM | 1400 nM | 664 nM | 1380 nM | 1100 nM | 2990 nM | 5400 nM | 340 nM | 942000 nM | 3200 nM | 487 nM | – |
| NC(=O)c1cc(I)ccc1NC(=O)COc1ccccc1 | 428 nM | Active | 904 nM | 630 nM | 517 nM | 425 nM | 692 nM | 89100 nM | 35500 nM | 1100 nM | 413 nM | 396 nM | 657 nM | 160 nM | 3170 nM | 1680 nM | 339 nM | 318000 nM | 913 nM | 353 nM | Activity (K562 [8]): 0.9%; Activity (K562 [9]): 32.9%; Activity (K562 [10]): Active; Activity (K562 [11]): Active; Activity (K562 [12]): Active; Activity (K562 [13]): 78.5%; Activity (K562 [14]): 24.5%; Activity (K562 [15]): 2.4%; Activity (K562 [16]): 12.5%; Activity (K562 [17]): 13.3%; Activity (K562 [18]): 62.1%; Activity (K562 [19]): Active; GI50 (T47D): 556 nM; Activity (K562 [20]): Active; inhibition at 10 µM (K562 [21]): 40%; Activity (K562 [22]): 14.5% |
